High-throughput results (PubChem BioAssay)
SIAE primary: blocks human sialic acid acetylesterase; Q9HAT2; SIAE FP-Rh probe binding, fluorescence polarization; inhibition, % at 9.66 µM; 0.69% of 370,000 active; AID 1053197;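 active = inhibition above a cutoff: mean of compounds within the control limits plus 3 SD of those, cut at about 17% in these data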;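 note: 0% = plate median of compound wells and 100% = probe without SIAE protein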
Target sequence (Q9HAT2 whole entry, looked up): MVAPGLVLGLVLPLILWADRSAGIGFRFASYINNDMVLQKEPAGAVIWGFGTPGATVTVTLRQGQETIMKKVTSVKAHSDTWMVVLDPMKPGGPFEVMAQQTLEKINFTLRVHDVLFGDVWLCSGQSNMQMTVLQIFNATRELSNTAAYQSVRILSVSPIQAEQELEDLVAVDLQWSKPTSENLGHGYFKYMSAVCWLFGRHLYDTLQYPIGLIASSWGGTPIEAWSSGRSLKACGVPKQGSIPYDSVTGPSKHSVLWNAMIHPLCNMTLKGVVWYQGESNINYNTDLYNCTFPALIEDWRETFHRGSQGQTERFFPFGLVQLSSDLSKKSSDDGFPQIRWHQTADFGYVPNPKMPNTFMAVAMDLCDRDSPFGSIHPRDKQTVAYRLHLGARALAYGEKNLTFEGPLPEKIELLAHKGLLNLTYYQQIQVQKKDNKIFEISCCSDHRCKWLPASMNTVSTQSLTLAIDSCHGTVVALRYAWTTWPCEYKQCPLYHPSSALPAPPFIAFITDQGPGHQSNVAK
HTRA1 inh: blocks human HTRA1 serine peptidase | Q92743 | recombinant HTRA1, FP-rhodamine activity-based probe, fluorescence polarization | inhibition, % at 5.96 µM | 0.5% of 340,000 active | AID 504803; in the data active = inhibition above about 36%;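 note: 0% = enzyme with DMSO and 100% = wells lacking enzyme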
TCR-CD3 inh: inhibitors of human TCR-CD3 interaction. TAMRA-labeled TCR probe fluorescence, biochemical. inhibition, % at 9.4 µM. 0.37% of 360,000 active. AID 651800; in the data active = inhibition above about 19%;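 note: recombinant mutant TCR 2C K166C tagged with TAMRA read by polarization; 0% = receptor in buffer alone and 100% = receptor with positive control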
mABHD4 FP: inhibits mouse alpha/beta hydrolase domain 4; AID 720543; 0.54% of 370,000 active; Q8VD66; purified mABHD4, FP-Rh probe fluorescence polarization; inhibition, % at 8.92 µM;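 active = inhibition exceeding the mean over every tested compound plus 3 SD, cut at about 30% in these data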;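 note: 0% = plate median of compound wells and 100% = S159A mutant with DMSO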
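System: mouse ABHD4 enzyme, wild type / Medium: HEPES pH 7.0, NaCl, Pluronic buffer / Reagent: FP-Rh activity-based fluorescent probe / Control set: S159A mutant high control, sample median low control / Detection: fluorescence polarization with parallel and perpendicular emission, 525/598 nm / Schedule: 45 min + 60 min at 25 °C / Compound dosing: 8.92 µM, single dose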
PRMT1 FP inh: blocks human protein arginine methyltransferase 1; Q99873; recombinant PRMT1, activity-based probe fluorescence polarization; inhibition, % at 2.79 µM; 1.3% of 370,000 active; AID 652257;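 active = inhibition above about 21% made by adding two undisclosed values, limit read from the data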
PRMT1 confirm: PRMT1 (human) inhibition, FP confirmation; shares compounds with PRMT1 FP inh; recombinant His-PRMT1, activity-based probe fluorescence polarization; inhibition, % at 2.79 µM; 42% of 3,300 active;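 active = mean inhibition across replicates above the hit cutoff derived for the earlier primary screen, cut at about 22% in these data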
* = called active by the depositor; . = no result shown. A selection: hits, their analogues and other compounds. The true share with any hit is near 2.5%.

SMILES	SIAE primary	HTRA1 inh	TCR-CD3 inh	mABHD4 FP	PRMT1 FP inh	PRMT1 confirm
Cc1ccc(N(C(=O)c2ccc(S(=O)(=O)N3CCCC3)cc2)C2C=CS(=O)(=O)C2)cc1 (stereo unspecified)	-3	-1	-8	-3	-1	.
O=C(CNC(=O)c1ccco1)OCC(=O)c1ccc([N+](=O)[O-])cc1	3	0	-3	7	47*	42*
COCCNC(=O)C1Nc2ccc(OC(F)(F)F)cc2C2C=CCC12 (stereo unspecified)	13	33	3	29	26*	7
CC(=O)c1c(C)[nH]c(C(=O)Nc2cccc(C#N)c2)c1C	-10	1	11	-8	-6	.
Cc1ccc(NC(=O)CN2C(=O)S/C(=C/c3ccncc3)C2=O)cc1	-1	1	10	3	6	.
COc1ccc(CCNC(=O)CSc2ccc(NC(C)=O)cc2)cc1OC	5	1	-6	6	25*	31*
COCCNC(=S)N1CCC2CC1c1cc(-c3ccc4c(c3)OCO4)ccc12 (stereo unspecified)	-22	.	6	-15	-3	.
O=C(C1=NN[C@@H]2C(=O)N(c3cccc(F)c3)C(=O)[C@H]12)c1cnccn1	3	.	-6	-6	36*	14
CSCCC(NC(=O)C1CCC(C)CC1)C(=O)NCCN1CCC(C)CC1 (stereo unspecified)	-1	-2	0	-5	-4	.
COc1cc2ccccc2nn1	-1	3	-11	2	1	.
COc1ccccc1-c1ccc(/C=C2\C=CC(=O)O2)o1	0	.	-1	12	44*	3
COC(=O)c1cc(-c2ccccc2)c(=O)n2c1CCC2	-2	.	.	0	-5	.
Cn1cnc([N+](=O)[O-])c1Oc1cccc2ccccc12	-2	9	0	6	5	.
N#C/C(=C/c1cc(Cl)c(O)c(Cl)c1)C(=O)N1CCCCC1	2	6	-2	8	-1	.
CCN(CC(=O)Nc1ccc(NC(C)=O)cc1)C(=O)/C=C/c1ccccc1	-6	4	5	-1	-8	.
COc1ccc([N+](=O)[O-])cc1NC(=O)CSc1nc(C)cc(C)n1	8	-5	-5	-10	54*	45*
CCN1C(=O)[C@H]2[C@H]3CN=C(SCC(=O)c4ccccc4)N3[C@@](C)(C(=O)OC)[C@H]2C1=O	7	-2	2	-4	83*	73*
CC(C(=O)O)N1C(=O)C2C3CC(C2C1=O)C1C(c2ccccc2)c2sc(=O)[nH]c2SC31 (stereo unspecified)	5	4	12	3	29*	21*
Cc1ccc(-c2cc(C(=O)Nc3cccnc3)c3ccccc3n2)o1	-2	-1	6	3	46*	12
S=c1cnc2ccccc2[nH]1	2	6	10	7	40*	14
CCCn1c2ccccc2c2cnn(CC(=O)N3CCN(C4CCCCC4)CC3)c(=O)c21	.	-9	.	.	.	.
COCCCN1C(=O)C(CC(=O)NCCCCc2ccccc2)CC(C(=O)N(C(C)C)C(C)C)=C1C (stereo unspecified)	2	.	-3	11	1	.
Nc1ccccc1SSc1ccccc1N	11	12	-1	4	83*	84*
O=C(NCc1ccccn1)c1ccc2c(c1)N(Cc1ccccc1)CCS2	3	4	-2	0	6	.
CCN(CC)c1ccc(C=Nn2c(-c3ccc(F)cc3)n[nH]c2=S)c(O)c1	5	.	.	21	37*	35*
SMILES	SIAE primary	HTRA1 inh	TCR-CD3 inh	mABHD4 FP	PRMT1 FP inh	PRMT1 confirm
Cc1ccc(-c2nc(C(F)(F)F)cc(=O)[nH]2)cc1	-3	4	-6	-7	7	.
N#Cc1ccccc1Sc1ccccc1N	.	-3	.	.	.	.
Cc1ccc(-c2csc(NC(=O)C3=NN(c4ccccc4)C(=O)CC3)n2)cc1	-3	-9	0	-13	-1	.
O=C1CCC[C@H]2C[C@H](NCc3ccc(Cl)c(C(F)(F)F)c3)CC[C@]23CCCN13	4	.	.	6	-2	.
O=C(CSc1nc2nc(-c3cccs3)cc(C(F)(F)F)c2c(=O)[nH]1)NCc1ccco1	-12	-10	2	-6	30*	13
O=C(O)c1cc(N/N=C/c2ccc(-c3ccc(F)cc3)o2)ccc1Cl	5	2	-3	24	34*	0
COc1ccc(C2SCCN2C(=S)Nc2ccc(Cl)cc2)cc1 (stereo unspecified)	-3	-13	-2	-10	66*	9
CCCC[C@H]1C2CC(OC(=O)Nc3ccc(C#N)cc3)C(C2)[C@H]2CCCCN21 (stereo partly specified)	0	.	.	-3	1	.
O=C(O)CN1C(=O)C2C3CC(C2C1=O)C1C(c2ccc(F)cc2)c2sc(=O)[nH]c2SC31 (stereo unspecified)	2	4	4	-4	37*	22*
CC(C)c1cccc(C(C)C)c1NC(=O)CCN1C(=O)NC2(CCCC2)C1=O	-3	1	-7	1	-5	.
CN(CCO)c1ncnc2c1sc1nc(N3CCOCC3)c3c(c12)CCC3	-9	3	-7	-2	-2	.
Cc1ccc(CN2CC(C(=O)N3CCN(c4ccccc4O)CC3)CC2=O)cc1 (stereo unspecified)	8	-8	0	5	-2	.
CCN(CC)S(=O)(=O)c1ccc(OC)c(NC(=O)CSc2cc(C)ccc2C)c1	-4	-31	8	5	-2	.
O=S1(=O)N[C@H](Cc2ccccc2)COc2cc(F)ccc21	1	.	6	0	-4	.
CC(C)NC(=O)c1cc(-c2ccco2)nn1-c1ccc(Cl)cc1	-5	-1	-13	-6	31*	20
COC(=O)c1ccc2c(=O)n(CCN3CCOCC3)c(SCC(=O)Nc3ccccc3Cl)nc2c1	0	4	-1	3	27*	48*
CC(=O)Nc1sc(N/N=C\c2cccc(Cl)c2)nc1-c1cccs1	2	-3	-9	-9	11	.
CN1c2ccsc2C(O)=C(C(=S)Nc2ccc(F)c(Cl)c2)S1(=O)=O	-3	-12	-4	-17	30*	21
Cc1ccc2c(c1)-c1ccccc1S(=O)(=O)N2	-1	-3	2	6	-1	.
COC(=O)c1ccccc1SC(CC(=O)c1ccccc1)c1ccc(F)cc1 (stereo unspecified)	-3	-24	3	-15	43*	48*
COC(=O)C1CSc2[nH]c(=O)sc2C1c1ccccc1 (stereo unspecified)	6	-2	0	6	46*	26*
CC(=O)NC1C(=O)N=C(SCC(=O)NCc2ccccc2)NC1=O (stereo unspecified)	-7	0	1	3	40*	8
O=C(CCN1C(=O)/C(=C\c2ccco2)SC1=S)Nc1ccc(C(=O)O)c(O)c1	-1	4	8	-3	39*	28*
CCc1cccc(C)c1NC(=O)C1CC(=O)N(C2CCCC2)C1 (stereo unspecified)	-6	6	-8	-2	0	.
CC(=O)OCC1=C(C(=O)O)N2C(=O)[C@@H](NC(=O)Cc3ccccc3)[C@H]2SC1	-4	6	5	4	27*	11
CC(C)[C@@H]1Cc2[nH]c(=S)[nH]c(=O)c2[C@H](CCc2ccccc2)O1	-1	.	4	-2	-7	.
